From ChEMBL document CHEMBL5653631, “A Potent and Selective ULK1 Inhibitor Suppresses Autophagy and Sensitizes Cancer Cells to Nutrient Stress” (iScience, 2018)
Each block holds one compound with its values, some of them ahead of it.

Columns and labels:
[1] = target: ALK tyrosine kinase receptor (Homo sapiens) (UniProt Q9UM73); assay: Inhibition of human recombinant ALK at 500 nM related to control ULK1
In short: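 Panel of 327 recombinant human kinases, each assayed in vitro by radiometric activity assay in duplicate at a single inhibitor concentration per compound, chosen with reference to its ULK1 inhibition. Activity remaining was expressed as percent of vehicle control, and percent inhibition was calculated as 100 minus percent activity remaining.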

[2] = target: T1, Beta-adrenergic receptor kinase 1 (Homo sapiens) (UniProt P25098); assay: Inhibition of human recombinant BARK1 at 500 nM in presence of ATP by radiometric assay relative to control
T1 sequence (whole entry): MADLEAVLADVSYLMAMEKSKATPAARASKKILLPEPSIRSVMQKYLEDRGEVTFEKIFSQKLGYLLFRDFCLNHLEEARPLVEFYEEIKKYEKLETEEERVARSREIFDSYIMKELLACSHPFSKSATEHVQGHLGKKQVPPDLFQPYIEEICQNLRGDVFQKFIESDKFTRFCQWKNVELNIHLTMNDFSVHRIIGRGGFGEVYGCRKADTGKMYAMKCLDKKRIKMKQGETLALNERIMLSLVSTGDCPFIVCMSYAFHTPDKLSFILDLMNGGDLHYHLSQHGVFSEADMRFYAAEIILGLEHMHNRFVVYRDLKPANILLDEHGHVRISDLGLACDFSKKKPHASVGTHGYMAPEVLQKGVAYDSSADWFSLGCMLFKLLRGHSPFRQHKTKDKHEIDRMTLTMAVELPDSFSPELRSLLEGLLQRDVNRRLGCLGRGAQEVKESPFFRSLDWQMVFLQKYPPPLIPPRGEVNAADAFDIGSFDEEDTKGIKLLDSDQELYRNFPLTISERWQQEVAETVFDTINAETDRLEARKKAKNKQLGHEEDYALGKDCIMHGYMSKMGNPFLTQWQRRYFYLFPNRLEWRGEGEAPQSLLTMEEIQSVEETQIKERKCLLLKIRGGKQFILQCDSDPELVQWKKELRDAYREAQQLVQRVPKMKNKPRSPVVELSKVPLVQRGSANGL
In short: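 Part of a radiometric in vitro activity panel of 327 recombinant human kinases. Each kinase was tested in duplicate at one inhibitor concentration. Activity remaining was expressed as a percentage of the vehicle control, and percent inhibition was taken as 100 minus that value.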

[3] = target: Vascular endothelial growth factor receptor 3 (Homo sapiens) (UniProt P35916); assay: Inhibition of human recombinant FLT4 at 500 nM related to control ULK1
[4] = target: T2, Dual specificity tyrosine-phosphorylation-regulated kinase 3 (Homo sapiens) (UniProt O43781); assay: Inhibition of human recombinant DYRK3 at 40 nM in presence of ATP by radiometric assay relative to control
T2 sequence (whole entry): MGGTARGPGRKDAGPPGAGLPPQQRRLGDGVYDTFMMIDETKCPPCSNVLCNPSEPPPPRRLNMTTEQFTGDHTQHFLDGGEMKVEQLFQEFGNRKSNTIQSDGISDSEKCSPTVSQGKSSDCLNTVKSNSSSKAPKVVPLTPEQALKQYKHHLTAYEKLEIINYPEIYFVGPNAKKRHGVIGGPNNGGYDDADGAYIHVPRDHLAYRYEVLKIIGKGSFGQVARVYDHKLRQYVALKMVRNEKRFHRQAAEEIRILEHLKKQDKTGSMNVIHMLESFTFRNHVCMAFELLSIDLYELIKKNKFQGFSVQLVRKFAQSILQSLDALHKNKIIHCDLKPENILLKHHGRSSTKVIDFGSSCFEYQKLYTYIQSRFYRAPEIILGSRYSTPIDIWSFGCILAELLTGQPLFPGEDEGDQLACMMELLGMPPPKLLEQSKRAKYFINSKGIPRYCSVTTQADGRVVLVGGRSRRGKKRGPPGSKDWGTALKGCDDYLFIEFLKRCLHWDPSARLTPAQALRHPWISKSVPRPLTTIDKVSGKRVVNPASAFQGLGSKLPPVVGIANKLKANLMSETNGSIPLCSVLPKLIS

[5] = target: T3, NUAK family SNF1-like kinase 2 (Homo sapiens) (UniProt Q9H093); assay: Inhibition of human recombinant NuaK2 at 40 nM in presence of ATP by radiometric assay relative to control
T3 sequence (whole entry): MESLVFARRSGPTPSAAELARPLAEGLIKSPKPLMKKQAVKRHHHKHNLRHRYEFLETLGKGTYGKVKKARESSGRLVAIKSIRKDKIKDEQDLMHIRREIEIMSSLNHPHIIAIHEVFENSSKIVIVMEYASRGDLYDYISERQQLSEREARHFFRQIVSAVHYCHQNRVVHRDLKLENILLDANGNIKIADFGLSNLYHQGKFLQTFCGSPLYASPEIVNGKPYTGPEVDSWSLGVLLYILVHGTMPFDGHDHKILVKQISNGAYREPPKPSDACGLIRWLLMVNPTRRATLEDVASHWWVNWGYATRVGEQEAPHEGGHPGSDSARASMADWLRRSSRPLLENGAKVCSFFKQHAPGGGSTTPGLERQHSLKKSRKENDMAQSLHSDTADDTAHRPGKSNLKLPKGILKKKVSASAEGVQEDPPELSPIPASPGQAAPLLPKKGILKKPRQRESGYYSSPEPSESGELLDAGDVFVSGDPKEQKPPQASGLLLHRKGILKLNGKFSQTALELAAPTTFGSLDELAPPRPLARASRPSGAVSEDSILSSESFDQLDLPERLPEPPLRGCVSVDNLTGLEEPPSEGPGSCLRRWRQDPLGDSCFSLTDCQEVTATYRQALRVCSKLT

[6] = target: Calcium/calmodulin-dependent protein kinase type II subunit delta (Homo sapiens) (UniProt Q13557); assay: Inhibition of human recombinant CaMK2d at 15 nM in presence of ATP by radiometric assay relative to control
[7] = target: T4, Serine/threonine-protein kinase 3 (Homo sapiens) (UniProt Q13188); assay: Inhibition of human recombinant MST2 at 15 nM in presence of ATP by radiometric assay relative to control
T4 sequence (whole entry): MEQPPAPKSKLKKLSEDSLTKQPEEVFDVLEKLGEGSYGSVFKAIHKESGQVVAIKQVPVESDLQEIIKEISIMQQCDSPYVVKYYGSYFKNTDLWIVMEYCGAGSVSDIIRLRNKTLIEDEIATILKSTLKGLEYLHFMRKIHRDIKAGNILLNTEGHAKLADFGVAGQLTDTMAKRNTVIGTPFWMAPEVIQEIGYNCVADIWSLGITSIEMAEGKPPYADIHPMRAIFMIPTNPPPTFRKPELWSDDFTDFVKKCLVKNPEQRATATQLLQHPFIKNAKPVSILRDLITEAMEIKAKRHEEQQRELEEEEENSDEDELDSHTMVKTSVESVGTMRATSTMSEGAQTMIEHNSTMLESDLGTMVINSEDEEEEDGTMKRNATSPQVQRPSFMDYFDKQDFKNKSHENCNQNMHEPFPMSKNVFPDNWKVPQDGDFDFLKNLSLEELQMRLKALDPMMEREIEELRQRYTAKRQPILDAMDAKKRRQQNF

Calcium/calmodulin-dependent protein kinase type II subunit delta (Homo sapiens), sequence (Q13557 whole entry): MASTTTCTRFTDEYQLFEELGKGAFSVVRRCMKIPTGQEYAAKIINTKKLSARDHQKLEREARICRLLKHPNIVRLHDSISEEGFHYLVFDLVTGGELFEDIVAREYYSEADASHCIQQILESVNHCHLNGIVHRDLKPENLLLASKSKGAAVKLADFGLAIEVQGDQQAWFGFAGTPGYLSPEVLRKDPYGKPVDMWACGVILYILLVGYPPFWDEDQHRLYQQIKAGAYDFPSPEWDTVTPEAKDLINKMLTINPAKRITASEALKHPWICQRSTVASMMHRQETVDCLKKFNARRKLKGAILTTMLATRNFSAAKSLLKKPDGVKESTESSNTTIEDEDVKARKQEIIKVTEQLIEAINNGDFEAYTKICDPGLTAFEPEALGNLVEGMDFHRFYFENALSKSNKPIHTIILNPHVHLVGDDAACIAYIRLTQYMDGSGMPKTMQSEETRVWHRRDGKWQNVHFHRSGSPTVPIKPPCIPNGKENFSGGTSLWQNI
ALK tyrosine kinase receptor (Homo sapiens), sequence (Q9UM73 19-1620 limits assumed): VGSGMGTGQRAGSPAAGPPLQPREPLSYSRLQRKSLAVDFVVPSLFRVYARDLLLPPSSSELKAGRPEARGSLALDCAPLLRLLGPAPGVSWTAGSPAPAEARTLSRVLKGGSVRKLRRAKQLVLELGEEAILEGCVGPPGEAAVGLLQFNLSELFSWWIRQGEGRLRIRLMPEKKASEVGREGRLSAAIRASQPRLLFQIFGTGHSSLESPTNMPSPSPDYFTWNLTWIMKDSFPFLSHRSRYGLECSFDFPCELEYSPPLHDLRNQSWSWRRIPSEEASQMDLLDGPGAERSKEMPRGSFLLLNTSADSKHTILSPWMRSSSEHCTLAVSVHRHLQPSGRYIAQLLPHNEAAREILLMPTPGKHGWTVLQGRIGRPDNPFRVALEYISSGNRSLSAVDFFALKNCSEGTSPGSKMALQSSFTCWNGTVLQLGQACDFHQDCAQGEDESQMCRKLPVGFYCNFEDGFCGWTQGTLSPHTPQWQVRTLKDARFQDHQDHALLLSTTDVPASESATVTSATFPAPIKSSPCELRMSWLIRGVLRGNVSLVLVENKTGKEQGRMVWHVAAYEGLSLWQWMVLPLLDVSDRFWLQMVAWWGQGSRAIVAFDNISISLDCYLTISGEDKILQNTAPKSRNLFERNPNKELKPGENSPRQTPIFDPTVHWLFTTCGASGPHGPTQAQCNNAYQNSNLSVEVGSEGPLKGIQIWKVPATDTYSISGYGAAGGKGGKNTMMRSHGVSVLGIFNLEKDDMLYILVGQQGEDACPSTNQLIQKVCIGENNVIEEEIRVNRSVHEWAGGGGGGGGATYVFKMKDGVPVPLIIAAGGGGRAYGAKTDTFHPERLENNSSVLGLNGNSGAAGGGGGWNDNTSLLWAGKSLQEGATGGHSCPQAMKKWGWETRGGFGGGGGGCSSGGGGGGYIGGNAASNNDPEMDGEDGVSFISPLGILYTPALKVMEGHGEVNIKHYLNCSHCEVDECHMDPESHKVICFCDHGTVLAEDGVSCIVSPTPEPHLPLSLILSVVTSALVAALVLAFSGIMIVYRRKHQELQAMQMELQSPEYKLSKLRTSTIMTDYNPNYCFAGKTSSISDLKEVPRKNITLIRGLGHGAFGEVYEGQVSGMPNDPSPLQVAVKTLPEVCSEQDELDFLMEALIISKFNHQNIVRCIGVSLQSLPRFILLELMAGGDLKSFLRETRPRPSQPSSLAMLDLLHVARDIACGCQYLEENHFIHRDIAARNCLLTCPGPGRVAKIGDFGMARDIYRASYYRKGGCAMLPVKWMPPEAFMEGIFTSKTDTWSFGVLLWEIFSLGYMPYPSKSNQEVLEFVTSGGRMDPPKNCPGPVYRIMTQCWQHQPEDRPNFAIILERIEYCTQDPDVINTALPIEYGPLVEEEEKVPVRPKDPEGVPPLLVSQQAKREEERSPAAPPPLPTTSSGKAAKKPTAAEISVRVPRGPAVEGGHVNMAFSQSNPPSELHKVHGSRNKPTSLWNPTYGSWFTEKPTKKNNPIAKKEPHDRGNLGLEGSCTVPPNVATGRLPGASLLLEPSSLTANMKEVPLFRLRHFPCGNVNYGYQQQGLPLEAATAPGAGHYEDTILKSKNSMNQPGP
Vascular endothelial growth factor receptor 3 (Homo sapiens), sequence (P35916 whole entry): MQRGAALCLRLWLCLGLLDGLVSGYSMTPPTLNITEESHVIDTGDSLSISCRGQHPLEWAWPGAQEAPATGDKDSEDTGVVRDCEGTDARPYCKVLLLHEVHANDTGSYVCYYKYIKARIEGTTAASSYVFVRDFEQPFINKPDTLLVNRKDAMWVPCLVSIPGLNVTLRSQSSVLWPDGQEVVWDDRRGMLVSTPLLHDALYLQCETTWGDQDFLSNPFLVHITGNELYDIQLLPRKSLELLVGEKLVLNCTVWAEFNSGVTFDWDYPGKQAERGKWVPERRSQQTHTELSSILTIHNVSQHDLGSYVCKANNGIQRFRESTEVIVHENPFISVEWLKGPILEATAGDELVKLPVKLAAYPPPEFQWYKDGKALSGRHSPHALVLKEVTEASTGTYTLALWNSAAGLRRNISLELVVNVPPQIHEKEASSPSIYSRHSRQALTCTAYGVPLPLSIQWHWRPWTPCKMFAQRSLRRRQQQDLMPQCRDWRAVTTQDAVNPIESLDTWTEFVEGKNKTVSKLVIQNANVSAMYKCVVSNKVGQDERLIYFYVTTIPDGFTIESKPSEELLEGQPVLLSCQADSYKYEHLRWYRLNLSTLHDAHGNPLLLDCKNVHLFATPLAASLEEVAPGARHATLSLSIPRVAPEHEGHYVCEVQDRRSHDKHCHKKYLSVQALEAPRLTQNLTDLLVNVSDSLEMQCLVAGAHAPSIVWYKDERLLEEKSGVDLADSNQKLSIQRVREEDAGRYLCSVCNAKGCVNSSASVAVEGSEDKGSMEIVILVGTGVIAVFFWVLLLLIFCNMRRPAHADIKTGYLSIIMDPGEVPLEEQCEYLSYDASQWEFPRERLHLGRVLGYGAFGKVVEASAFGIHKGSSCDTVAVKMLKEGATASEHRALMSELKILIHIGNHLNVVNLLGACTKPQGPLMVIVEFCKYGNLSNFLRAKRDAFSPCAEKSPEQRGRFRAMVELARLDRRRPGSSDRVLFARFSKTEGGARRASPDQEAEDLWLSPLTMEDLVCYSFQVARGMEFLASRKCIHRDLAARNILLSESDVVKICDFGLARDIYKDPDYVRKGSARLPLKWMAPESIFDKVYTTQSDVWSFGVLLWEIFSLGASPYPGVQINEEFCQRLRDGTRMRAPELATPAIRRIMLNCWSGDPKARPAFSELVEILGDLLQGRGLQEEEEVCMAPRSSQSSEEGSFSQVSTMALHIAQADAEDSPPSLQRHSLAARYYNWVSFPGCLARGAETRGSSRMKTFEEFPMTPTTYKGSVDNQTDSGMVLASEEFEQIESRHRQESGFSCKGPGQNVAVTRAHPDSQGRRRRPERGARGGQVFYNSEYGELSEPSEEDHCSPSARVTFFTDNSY

- fold change (FC) [1]: 0
- inhibition [2]: 8%
- fold change (FC) [3]: 0.31
Structure (SMILES): CNC(=O)c1ccccc1Oc1nc(Nc2cc(OC)c(OC)c(OC)c2)ncc1Br

- inhibition [4]: 30%
- inhibition [5]: 3%
Structure (SMILES): O=C(N[C@@H](C1CC1)C(F)(F)F)c1cc(-c2cnn3cc(-c4ccc(F)cc4)cnc23)cs1

- inhibition [6]: 20%
- inhibition [7]: 3%
Structure (SMILES): CC(C)[C@H](NC(=O)c1cc(-c2cnn3cc(-c4ccc(OCCN5CCCCC5)cc4)cnc23)cs1)C(F)(F)F
